In brackets after ≈: the same amount, converted by molar mass. Activity calls are given as the source filed them. No cut-off for these calls is given here.

1 compound from ChEMBL document CHEMBL5104102, “Discovery of FtsZ inhibitors by virtual screening as antibacterial agents and study of the inhibition mechanism” (RSC Med Chem, 2022) can be followed below.

Experiment [1] has as its system Staphylococcus aureus. In words: Antibacterial activity against methicillin-resistant Staphylococcus aureus BAA 44 assessed as inhibition of bacterial growth incubated for 18 hrs by CLSI protocol based two fold serial dilution method. Format: functional. In a few lines:
(§1)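 CAMHB culture grown overnight at 37 °C with shaking at 250 rpm, diluted 10-fold, and grown 2 h. Inoculum set to 5 × 10^6 CFU mL−1 by A600. Compounds in DMSO were serially diluted two-fold, with 1% DMSO per well. Read at A600 after 18 h at 37 °C. MIC is the lowest concentration giving A600 < 0.1. Run in duplicate.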

Experiment [2] concerns Staphylococcus aureus. Briefly: Bactericidal activity against methicillin-resistant Staphylococcus aureus BAA 41 assessed as inhibition of bacterial growth at 1 ug/ml incubated for 24 hrs by time-kill assay. Conditions: dose 1.0 µg/ml. It is filed as functional, organism-based. In a few lines: (§2)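 Time-kill: 3 mL culture at 5 × 10^5 CFU mL−1 exposed to compound at several concentrations or to 1% DMSO control at 37 °C with shaking at 250 rpm, over 24 h. 100 μL samples taken at intervals, diluted as needed, and spread on agar. Colonies counted after 24 h at 37 °C.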

The target in experiment [3] is T1, Cell division protein FtsZ (Staphylococcus aureus) (UniProt P0A031).
T1 sequence (whole entry): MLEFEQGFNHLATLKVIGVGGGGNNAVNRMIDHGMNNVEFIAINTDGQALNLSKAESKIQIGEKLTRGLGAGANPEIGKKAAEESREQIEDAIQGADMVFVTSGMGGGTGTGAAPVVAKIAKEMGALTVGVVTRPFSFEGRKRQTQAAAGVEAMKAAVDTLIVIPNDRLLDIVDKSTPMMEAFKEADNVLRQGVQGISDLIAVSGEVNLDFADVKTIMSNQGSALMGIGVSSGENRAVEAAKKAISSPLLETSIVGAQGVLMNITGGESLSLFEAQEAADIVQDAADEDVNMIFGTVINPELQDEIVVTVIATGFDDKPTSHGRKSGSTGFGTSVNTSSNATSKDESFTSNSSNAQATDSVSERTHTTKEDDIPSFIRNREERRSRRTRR
In words: Inhibition of Staphylococcus aureus FtsZ polymerization assessed as increase in GTPase activity at 1 ug/ml incubated for 40 mins in presence of GTP by malachite green phosphate assay. The note with it: dose 1.0 µg/ml. The procedure, abridged: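 Purified S. aureus FtsZ (3 μM) was preincubated with serially diluted compound in 50 mM MOPS pH 6.5 for 30 min at room temperature; 1% DMSO served as control. MgCl2 (5 mM) and KCl (200 mM) were added, and the reaction was started with 250 μM GTP for 10 min at 37 °C. Malachite green reagent was then developed 30 min at 37 °C, and released phosphate was read at A600.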

A further experiment concerns Bacillus subtilis. In words: Antibacterial activity against Bacillus subtilis 168 assessed as inhibition of bacterial growth incubated for 18 hrs by CLSI protocol based two-fold serial dilution assay. It is filed as functional. The procedure, abridged:
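B. subtilis 168 or E. coli ATCC 25922 was grown in MHB and tested by CLSI-based broth microdilution. An overnight culture (37 °C, 250 rpm) was diluted tenfold, grown 2 h, and set to 5 × 10^6 CFU mL−1 by A600. Cells were added to two-fold serial compound dilutions (1% DMSO) and incubated 18 h at 37 °C. Read-out was A600, in duplicate. MIC was the lowest concentration giving A600 < 0.1.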

Experiment [4] is described as follows: Ratio of MBC for bactericidal activity against methicillin-resistant Staphylococcus aureus BAA 41 to MIC for antibacterial activity against methicillin-resistant Staphylococcus aureus BAA 41. It is filed as functional. In a few lines:
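MBC: culture at 5 × 10^5 CFU mL−1 incubated overnight at 37 °C with shaking and compound or 1% DMSO, then diluted ≥10-fold and plated on TSA for 24 h at 37 °C. MBC is the lowest concentration giving ≥99.9% reduction of the initial count. MBC is divided by the broth-dilution MIC (A600 < 0.1 after 18 h).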

The subject of experiment [5] is Staphylococcus aureus. Briefly: Synergistic antibacterial activity against methicillin-resistant Staphylococcus aureus BAA 41 assessed as FICI incubated for 18 hrs in presence of methicillin by checkerboard assay. It is filed as functional. The procedure, abridged:
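Checkerboard: test compound serially diluted two-fold across the plate and methicillin serially diluted down it. Bacteria added at 5 × 10^5 CFU mL−1. Incubated at 37 °C for 16–24 h, then growth read at A600. Untreated-cell columns included. FICI calculated from the combination MICs.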

Experiment [6] concerns Staphylococcus aureus. Briefly: Bactericidal activity against methicillin-resistant Staphylococcus aureus BAA 41 assessed as inhibition of bacterial growth at 2 ug/ml incubated for 24 hrs by time-kill assay. The note with it: dose 2.0 µg/ml. Format: functional, organism-based. In a few lines: as §2
Experiment [7] deals with T2, Cell division protein FtsZ (Bacillus subtilis (strain 168)) (UniProt P17865).
T2 sequence (whole entry): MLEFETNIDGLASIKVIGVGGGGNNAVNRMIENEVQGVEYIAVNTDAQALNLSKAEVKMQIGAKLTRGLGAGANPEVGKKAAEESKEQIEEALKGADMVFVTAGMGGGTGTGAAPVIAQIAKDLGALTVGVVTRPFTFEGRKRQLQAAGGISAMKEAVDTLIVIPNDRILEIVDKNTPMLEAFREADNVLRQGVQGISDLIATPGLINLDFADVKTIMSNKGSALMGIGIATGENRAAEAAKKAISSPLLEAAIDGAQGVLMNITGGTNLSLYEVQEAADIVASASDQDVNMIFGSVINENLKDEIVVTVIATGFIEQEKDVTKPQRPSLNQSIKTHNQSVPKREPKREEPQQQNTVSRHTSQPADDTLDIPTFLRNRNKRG
Briefly: Inhibition of GFP-tagged FtsZ in Bacillus subtilis 168 assessed as inhibition of z-ring formation at 0.125 ug/ml incubated for 4 hrs by FM 5-96 dye based super-resolution microscopy. Conditions: dose 0.125 µg/ml. The procedure, abridged: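 B. subtilis 168 carried an IPTG-inducible FtsZ-GFP plasmid and was grown overnight at 37 °C in LB with 30 μg mL−1 chloramphenicol. It was back-diluted to A600 = 0.01, induced with 40 μM IPTG, and treated with compound for 4 h at 37 °C with shaking. Cells were pelleted, resuspended in PBS and mounted on agarose pads. Membranes were stained with FM 5-96, and FtsZ-GFP localization was imaged by super-resolution microscopy (N-SIM).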

For experiment [8], the system named is Staphylococcus aureus. Briefly: Bactericidal activity against methicillin-resistant Staphylococcus aureus BAA 41 assessed as inhibition of bacterial growth at 4 ug/ml incubated for 24 hrs by time-kill assay. Format: functional. Conditions: dose 4 µg/ml. The procedure, abridged:
as §2

The subject of experiment [9] is Staphylococcus aureus. Briefly: Antibacterial activity against methicillin-resistant Staphylococcus aureus BAA 1720 assessed as inhibition of bacterial growth incubated for 18 hrs by CLSI protocol based two fold serial dilution method. Format: functional. In a few lines: as §1
The subject of the next experiment is Escherichia coli. In words: Synergistic antibacterial activity against Escherichia coli 25922 assessed as inhibition of bacterial growth incubated for 18 hrs in presence of PMBN by checkerboard assay. It is filed as functional. The procedure, abridged:
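E. coli ATCC 25922 was tested in MHB by the broth microdilution format with two-fold serial compound dilutions. Polymyxin B nonapeptide was added to each well at 20 μg mL−1 final before adding bacteria at 5 × 10^5 CFU mL−1. Growth was read by A600.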

The test system of experiment [10] is Staphylococcus aureus. In words: Bactericidal activity against methicillin-resistant Staphylococcus aureus BAA 41 assessed as inhibition of bacterial growth at 8 ug/ml incubated for 24 hrs by time-kill assay. It is filed as functional. The note with it: dose 8 µg/ml. The procedure, abridged: as §2

As to `NC(=O)c1c(F)ccc(OCc2nc3cc(Cl)cnc3s2)c1F`, the minimal inhibitory concentration (MIC) (commonly the least concentration at which growth counts as inhibited) is 1 µg/mL (≈ 2.81 µM) in the experiment on Staphylococcus aureus [1], 0.5 µg/mL (≈ 1.41 µM) in the experiment with Bacillus subtilis, 1 µg/mL (≈ 2.81 µM) in the experiment with Staphylococcus aureus [9] and 32 µg/mL in the experiment with Escherichia coli. Moreover, the outcome in the experiment on Staphylococcus aureus [2] and in the experiment on Staphylococcus aureus [6] was Active. The inhibition – broadly, the relative decrease from the control value, in per cent – in [3] was found to be 105%. Further, the Ratio in [4] is 2. Moreover, the “fractional inhibitory concentration index (FICI)” value with Staphylococcus aureus [5] came out at 0.52. Further, the inhibition result in experiment [7] is “Active”. For the same compound, the Activity in the experiment on Staphylococcus aureus [8] and in the experiment on Staphylococcus aureus [10] was 0 log10CFU/ml in each case.
